Assay results published in ChEMBL document CHEMBL5260824, “9-Deazapurines as Broad-Spectrum Inhibitors of the ABC Transport Proteins P-Glycoprotein, Multidrug Resistance-Associated Protein 1, and Breast Cancer Resistance Protein” (J Med Chem, 2017).

Assays:
[1] = target: ATP-dependent translocase ABCB1 (Homo sapiens, UniProt P08183); test: Inhibition of P-gp (unknown origin) incubated for 30 mins by calcein AM analysis
In short: (§1)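 A2780/ADR cells (doxorubicin-selected, P-gp overexpressing), about 30,000 per well in Krebs-HEPES buffer pH 7.4, incubated 30 min at 37 °C with compound (100 nM–100 µM added solutions). Calcein AM (3.125 µM solution added) then fluorescence read every 60 s at 37 °C, ex 485/em 520 nm; slope over minutes 5–30 plotted vs log concentration. Cyclosporine A 10 µM = 100% inhibition, buffer = 0%.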

[2] = target: Multidrug resistance-associated protein 1 (Homo sapiens, UniProt P33527); test: Inhibition of MRP1 in human NCI-H69AR cells incubated for 180 mins in presence of daunorubicin by flow cytometry analysis; assay type: cell-based
Multidrug resistance-associated protein 1, sequence (P33527 whole entry): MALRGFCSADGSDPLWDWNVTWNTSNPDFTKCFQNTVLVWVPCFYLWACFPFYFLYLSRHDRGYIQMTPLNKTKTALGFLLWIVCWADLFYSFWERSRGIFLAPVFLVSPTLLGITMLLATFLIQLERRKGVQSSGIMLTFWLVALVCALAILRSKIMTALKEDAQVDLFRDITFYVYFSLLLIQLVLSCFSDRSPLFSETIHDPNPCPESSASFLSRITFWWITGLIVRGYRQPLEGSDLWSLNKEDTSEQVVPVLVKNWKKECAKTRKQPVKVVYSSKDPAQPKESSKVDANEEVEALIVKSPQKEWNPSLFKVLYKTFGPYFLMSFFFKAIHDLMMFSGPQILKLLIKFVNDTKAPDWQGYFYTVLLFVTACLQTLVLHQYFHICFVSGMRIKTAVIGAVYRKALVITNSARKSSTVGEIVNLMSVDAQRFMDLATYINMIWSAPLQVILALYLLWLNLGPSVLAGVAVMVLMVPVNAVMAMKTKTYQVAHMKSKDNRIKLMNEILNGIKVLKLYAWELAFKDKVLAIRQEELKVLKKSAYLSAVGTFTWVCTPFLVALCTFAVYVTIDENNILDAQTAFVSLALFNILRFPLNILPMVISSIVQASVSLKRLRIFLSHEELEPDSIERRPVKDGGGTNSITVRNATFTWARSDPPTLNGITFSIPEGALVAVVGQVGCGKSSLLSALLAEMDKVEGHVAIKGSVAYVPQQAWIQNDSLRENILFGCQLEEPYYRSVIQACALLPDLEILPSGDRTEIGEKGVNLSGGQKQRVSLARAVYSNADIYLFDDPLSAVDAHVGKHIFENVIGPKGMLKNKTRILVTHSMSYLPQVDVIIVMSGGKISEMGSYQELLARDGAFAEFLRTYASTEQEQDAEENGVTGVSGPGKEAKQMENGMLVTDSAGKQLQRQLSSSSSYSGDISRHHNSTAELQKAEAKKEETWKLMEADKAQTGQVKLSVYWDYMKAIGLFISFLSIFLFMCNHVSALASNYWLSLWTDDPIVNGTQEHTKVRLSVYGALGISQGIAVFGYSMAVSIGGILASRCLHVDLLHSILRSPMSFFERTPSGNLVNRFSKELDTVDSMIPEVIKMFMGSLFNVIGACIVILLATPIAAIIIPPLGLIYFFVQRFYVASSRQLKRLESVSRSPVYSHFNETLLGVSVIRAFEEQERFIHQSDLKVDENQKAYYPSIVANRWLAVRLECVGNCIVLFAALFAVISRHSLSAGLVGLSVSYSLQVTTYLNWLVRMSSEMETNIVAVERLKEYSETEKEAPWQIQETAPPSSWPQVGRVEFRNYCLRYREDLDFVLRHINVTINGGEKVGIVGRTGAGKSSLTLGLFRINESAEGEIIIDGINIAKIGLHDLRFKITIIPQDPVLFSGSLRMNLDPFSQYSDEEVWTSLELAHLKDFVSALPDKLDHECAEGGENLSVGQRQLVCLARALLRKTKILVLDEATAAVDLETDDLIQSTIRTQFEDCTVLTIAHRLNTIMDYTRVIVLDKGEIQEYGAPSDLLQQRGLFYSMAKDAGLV
In short: (§2)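 H69AR cells (doxorubicin-selected small cell lung cancer, RPMI-1640/20% FBS), about 60,000 per well, preincubated 15 min with compound (100 nM–100 µM added solutions, in unsupplemented medium), then daunorubicin (30 µM solution added); steady state after 180 min, 37 °C, 5% CO2. Cells resuspended; flow cytometry, 488 nm excitation, FL3 (≥670 nm). Reference inhibitor 75 at 10 µM = 100%; Imax relative to it.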

[3] = target: T1, Broad substrate specificity ATP-binding cassette transporter ABCG2 (Homo sapiens, UniProt Q9UNQ0); test: Inhibition of BCRP (unknown origin) expressed in dog MDCK-II cells using pheophorbide A as substrate preincubated for 20 mins followed by substrate addition and measured after 120 mins by flow cytometry analysis; assay type: cell-based
T1 sequence (Q9UNQ0 whole entry): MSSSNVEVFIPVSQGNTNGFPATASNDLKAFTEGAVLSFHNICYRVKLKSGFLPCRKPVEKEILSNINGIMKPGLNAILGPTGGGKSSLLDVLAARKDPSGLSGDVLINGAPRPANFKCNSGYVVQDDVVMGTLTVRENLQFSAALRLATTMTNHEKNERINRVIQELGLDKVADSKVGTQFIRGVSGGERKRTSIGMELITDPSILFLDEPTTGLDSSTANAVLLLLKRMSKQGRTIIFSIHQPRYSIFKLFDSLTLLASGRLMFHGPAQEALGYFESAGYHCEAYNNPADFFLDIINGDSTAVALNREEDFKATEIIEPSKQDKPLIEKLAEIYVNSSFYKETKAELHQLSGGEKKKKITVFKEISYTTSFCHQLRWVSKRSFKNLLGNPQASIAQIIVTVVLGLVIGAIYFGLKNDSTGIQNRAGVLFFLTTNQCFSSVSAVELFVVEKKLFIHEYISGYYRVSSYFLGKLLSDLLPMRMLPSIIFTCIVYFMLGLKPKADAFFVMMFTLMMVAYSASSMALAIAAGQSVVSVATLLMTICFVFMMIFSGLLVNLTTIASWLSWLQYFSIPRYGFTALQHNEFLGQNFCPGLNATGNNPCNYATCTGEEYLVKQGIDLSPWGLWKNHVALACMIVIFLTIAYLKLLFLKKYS
In short: (§3)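 MDCK II cells transfected with human wild-type BCRP cDNA C-terminally fused to GFP, grown in DMEM/10% FBS. About 45,000 cells per well preincubated 20 min at 37 °C, 5% CO2 with compound (100 nM–100 µM added solutions), then pheophorbide A (5 µM solution added) for 120 min to steady state. Resuspended; flow cytometry, 488 nm excitation, FL3 (≥670 nm); GFP in FL1. Reference inhibitor 24 at 10 µM = 100%.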

P-gp (ABCB1) = P-gp (ABCB1) (Homo sapiens, UniProt P08183); test: Inhibition of P-gp (unknown origin) at 10 uM incubated for 30 mins by calcein AM analysis relative to control; settings: probe calcein AM; in short: as §1
P-gp (ABCB1), sequence (P08183 whole entry): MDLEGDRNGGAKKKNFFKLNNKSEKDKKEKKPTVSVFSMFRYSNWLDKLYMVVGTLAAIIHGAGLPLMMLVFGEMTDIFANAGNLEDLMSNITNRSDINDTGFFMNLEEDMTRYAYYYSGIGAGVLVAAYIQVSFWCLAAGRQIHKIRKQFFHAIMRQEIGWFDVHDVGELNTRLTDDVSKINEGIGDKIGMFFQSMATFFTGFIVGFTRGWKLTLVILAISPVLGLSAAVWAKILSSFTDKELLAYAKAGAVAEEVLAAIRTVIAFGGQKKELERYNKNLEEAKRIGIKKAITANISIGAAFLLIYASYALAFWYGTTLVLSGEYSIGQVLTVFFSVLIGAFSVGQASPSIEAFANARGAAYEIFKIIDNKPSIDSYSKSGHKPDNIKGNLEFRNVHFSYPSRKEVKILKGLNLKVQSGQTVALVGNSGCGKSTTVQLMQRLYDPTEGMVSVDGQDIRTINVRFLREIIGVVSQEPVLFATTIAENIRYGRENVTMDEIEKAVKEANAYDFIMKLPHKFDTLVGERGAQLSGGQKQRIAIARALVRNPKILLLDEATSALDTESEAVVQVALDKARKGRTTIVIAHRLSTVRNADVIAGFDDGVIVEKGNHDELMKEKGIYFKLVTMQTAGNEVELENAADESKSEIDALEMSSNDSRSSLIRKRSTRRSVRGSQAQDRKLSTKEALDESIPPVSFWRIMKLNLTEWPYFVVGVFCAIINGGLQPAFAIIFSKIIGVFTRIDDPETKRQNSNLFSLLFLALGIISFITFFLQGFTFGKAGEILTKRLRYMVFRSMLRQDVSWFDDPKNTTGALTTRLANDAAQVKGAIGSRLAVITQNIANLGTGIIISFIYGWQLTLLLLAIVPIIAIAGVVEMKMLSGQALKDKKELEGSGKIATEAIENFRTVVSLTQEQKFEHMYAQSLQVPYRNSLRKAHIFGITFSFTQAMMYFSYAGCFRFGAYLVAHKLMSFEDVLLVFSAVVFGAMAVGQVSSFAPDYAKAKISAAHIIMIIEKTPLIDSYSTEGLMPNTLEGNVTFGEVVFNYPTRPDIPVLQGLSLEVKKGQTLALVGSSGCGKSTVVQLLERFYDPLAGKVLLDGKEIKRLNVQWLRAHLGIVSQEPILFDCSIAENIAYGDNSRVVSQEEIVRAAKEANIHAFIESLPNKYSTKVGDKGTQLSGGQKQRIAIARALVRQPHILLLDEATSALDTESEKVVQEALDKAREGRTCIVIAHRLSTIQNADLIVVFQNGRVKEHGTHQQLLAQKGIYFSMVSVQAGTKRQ

MRP1 = MRP1 (Homo sapiens, UniProt P33527); test: Inhibition of MRP1 in human NCI-H69AR cells at 10 uM incubated for 180 mins in presence of daunorubicin by flow cytometry analysis relative to control; assay type: cell-based; settings: probe daunorubicin; in short: as §2
MRP1, sequence (P33527 whole entry): as the sequence (P33527 whole entry) above

BCRP (ABCG2) = target: T2, BCRP (ABCG2) (Homo sapiens, UniProt Q9UNQ0); test: Inhibition of BCRP (unknown origin) expressed in dog MDCK-II cells at 10 uM using pheophorbide A as substrate preincubated for 20 mins followed by substrate addition and measured after 120 mins by flow cytometry analysis relative to control; assay type: cell-based; settings: probe pheophorbide A; in short: as §3
T2 sequence (Q9UNQ0 whole entry): T1 sequence (Q9UNQ0 whole entry)

ATP-dependent translocase ABCB1, sequence (P08183 whole entry): as the sequence (P08183 whole entry) above

SMILES | IC50 [1] | IC50 [2] | IC50 [3] | inhibition at 0.5 h, 10 µM (P-gp (ABCB1)) | inhibition at 3 h, 10 µM (MRP1) | inhibition at 2 h, 10 µM (BCRP (ABCG2))
N#Cc1c2n(c3c(N4CCN(C(=O)c5ccco5)CC4)ncnc13)CCCC2 |  | 0.883 µM | 29.5 µM | > 25% | > 25% | > 25%
Cn1cc(C#N)c2ncnc(N3CCN(CCc4c[nH]c5ccccc45)CC3)c21 |  | 0.337 µM |  |  | > 25% | 
CCn1cc(C#N)c2ncnc(N3CCN(CCc4c[nH]c5ccccc45)CC3)c21 |  | 0.855 µM | 13.8 µM |  | > 25% | > 25%
N#Cc1c2n(c3c(N4CCN(CCc5ccccc5)CC4)ncnc13)CCCC2 | 9.63 µM |  |  |  |  | 
N#Cc1c2n(c3c(N4CCN(Cc5ccc6c(c5)OCO6)CC4)ncnc13)CCCCC2 | 5.71 µM | 1.02 µM | 23.7 µM | > 25% | > 25% | > 25%
N#Cc1c2n(c3c(N4CCN(c5ccccn5)CC4)ncnc13)CCCC2 |  | 1.02 µM | 4.86 µM | > 25% | 25% | > 25%
N#Cc1c2n(c3c(NCCc4c[nH]c5ccccc45)ncnc13)CCCC2 |  | 0.957 µM |  | > 25% | 25% | > 25%
N#Cc1c2n(c3c(N4CCN(c5ccccn5)CC4)ncnc13)CCCCC2 |  |  |  | > 25% | 25% | > 25%
N#Cc1c2n(c3c(N4CCN(C(=O)c5ccco5)CC4)ncnc13)CCCCC2 |  | 1.01 µM | 12.9 µM | > 25% | > 25% | > 25%
CCOc1ccc(-n2cc(C#N)c3ncnc(N4CCN(CCc5ccccc5)CC4)c32)cc1 |  | 1.32 µM |  | > 25% | > 25% | > 25%
N#Cc1c2n(c3c(N4CCN(CCc5ccncc5)CC4)ncnc13)CCCCC2 |  | 1.14 µM | 12.4 µM | > 25% | 25% | > 25%
CCCn1cc(C#N)c2ncnc(N3CCN(CCc4c[nH]c5ccccc45)CC3)c21 |  | 0.468 µM |  |  | > 25% | 
N#Cc1cn(CCc2ccccc2)c2c(N3CCN(Cc4ccc5c(c4)OCO5)CC3)ncnc12 |  | 1.8 µM |  | > 25% | > 25% | > 25%

Second part, the molecule after the results:

IC50 [1] | IC50 [2] | IC50 [3] | inhibition at 0.5 h, 10 µM (P-gp (ABCB1)) | inhibition at 3 h, 10 µM (MRP1) | inhibition at 2 h, 10 µM (BCRP (ABCG2)) | SMILES
13.9 µM | 0.322 µM | 14.6 µM | > 25% | > 25% | > 25% | N#Cc1c2n(c3c(N4CCN(Cc5ccc6c(c5)OCO6)CC4)ncnc13)CCCC2
 | 0.672 µM | 27.8 µM | > 25% | 25% | > 25% | N#Cc1c2n(c3c(N4CCN(CCc5ccncc5)CC4)ncnc13)CCCC2
 | 0.638 µM |  | > 25% | > 25% | > 25% | COc1ccccc1-n1cc(C#N)c2ncnc(N3CCN(CCc4ccccc4)CC3)c21
1.28 µM | 0.328 µM |  | > 25% | > 25% | > 25% | N#Cc1cn(-c2ccccc2)c2c(N3CCN(CCc4c[nH]c5ccccc45)CC3)ncnc12
 | 0.751 µM |  | > 25% | > 25% | > 25% | N#Cc1cn(-c2ccccc2)c2c(N3CCN(Cc4ccc5c(c4)OCO5)CC3)ncnc12
1.71 µM | 0.289 µM |  | > 25% | 25% | > 25% | N#Cc1c2n(c3c(N4CCN(CCc5c[nH]c6ccccc56)CC4)ncnc13)CCCCC2
7.29 µM | 0.859 µM |  | > 25% | > 25% | > 25% | CCOc1ccc(-n2cc(C#N)c3ncnc(N4CCN(Cc5ccccc5)CC4)c32)cc1
